# KDM4C inh: blocks human GASC-1 (KDM4C) demethylase activity | Q9H3R0 | GST-KDM4C 2-372, H3K9me3 peptide, LANCE TR-FRET | inhibition, % at 12.5 µM | 0.15% of 96,000 active | AID 720574;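 active = mean replicate inhibition above about 25%, with at least 55% of replicates also reaching it, limit read from the data, passing the limit was not always enough; inconclusive = only one of those two conditions met; inactive = neither condition met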
# Target sequence (Q9H3R0 2-372 limits assumed): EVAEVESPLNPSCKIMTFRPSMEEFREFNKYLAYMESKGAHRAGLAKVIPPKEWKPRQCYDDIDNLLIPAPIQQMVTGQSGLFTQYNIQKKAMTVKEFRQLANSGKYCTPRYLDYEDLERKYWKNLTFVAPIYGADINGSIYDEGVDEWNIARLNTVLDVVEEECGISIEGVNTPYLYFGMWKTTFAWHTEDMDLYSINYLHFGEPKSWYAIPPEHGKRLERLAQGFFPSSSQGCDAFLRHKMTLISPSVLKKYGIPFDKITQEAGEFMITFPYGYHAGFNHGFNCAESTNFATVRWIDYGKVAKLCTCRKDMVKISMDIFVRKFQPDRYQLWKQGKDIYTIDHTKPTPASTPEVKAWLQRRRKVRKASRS
#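 material = GST-tagged GASC-1 (JMJD2C) catalytic fragment, aa 2-372 | amount = enzyme final amount 10 nM | medium = HEPES buffer, pH 7.5, plus ascorbate | also added = H3K9me3 peptide substrate, Fe(II), 2-oxoglutarate | dosing = single dose | times = 30 min demethylation and 1 h detection at room temperature | detection = LANCE TR-FRET | read-out basis = Fall in 671/618 emission ratio as inhibition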
# T cruzi growth-1: inhibitors of T. cruzi proliferation; T. cruzi beta-gal in NIH3T3, GalScreen luminescence, 90 h; inhibition, % at 8.34 µM; 5.9% of 77,000 active;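 active = mean inhibition above about 93%, with at least 55% of replicates each passing it, limit read from the data, passing the limit was not always enough; inconclusive = only one of those two conditions holds; inactive = neither condition holds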
# IDH1 R132H inh: blocks human IDH1 R132H reductase activity. O75874. diaphorase/resazurin fluorescence, 60 min. inhibition, % at 10 µM. 0.18% of 70,000 active. AID 624101; in the data active = inhibition above about 34%; inconclusive = no clear call, values can overlap the other calls; inactive = below about 11%;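 also: 0% = DMSO and 100% = no enzyme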
# T cruzi growth-2: inhibitors of T. cruzi proliferation; shares compounds with T cruzi growth-1; T. cruzi beta-gal in NIH3T3, GalScreen luminescence, 90 h; inhibition, % at 8.35 µM; 72% of 5,600 active; AID 651739;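 active = mean replicate inhibition above about 95% and at least 55% of replicates individually reaching it, limit read from the data; inconclusive = only one of the two criteria is met; inactive = neither criterion is met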
# T cruzi growth-3: blocks T. cruzi growth in NIH3T3 host cells; shares compounds with T cruzi growth-1; T. cruzi beta-gal in NIH3T3, GalScreen luminescence, 90 h; inhibition, % at 2.09 µM; 21% of 5,600 active;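 active = mean inhibition above about 95%, with at least 55% of replicates also reaching it, limit read from the data; inconclusive = meets just one of the two conditions; inactive = meets neither condition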;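 also: plate controls were neutral control median for no effect and positive control median for full effect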
# 3T3 cytotox: cytotoxicity in mouse NIH/3T3 fibroblasts. shares compounds with T cruzi growth-1. NIH/3T3 viability, CellTiter-Glo ATP luminescence, 90 h. cytotoxicity (signal decrease), % at 8.35 µM. 14% of 5,600 active. AID 651742;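 active = mean signal decrease across replicates above about 35% based on untreated-well scatter, with enough replicates individually passing, limit read from the data; inconclusive = no rule stated though some were filed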;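 also: 0% = median of neutral control wells and 100% = median of positive control wells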
# NIH3T3 tox 2: kills mouse NIH/3T3 fibroblasts | shares compounds with T cruzi growth-1 | NIH/3T3 viability, CellTiter-Glo ATP luminescence, 90 h | inhibition, % at 24.9 µM | 56% of 5,600 active | AID 651744;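 active = mean loss of cell viability signal at or above a set limit, and enough replicates individually reaching it; inconclusive = meets only the mean limit or only the replicate share; inactive = meets neither condition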;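 also: 0% = median of neutral control wells and 100% = median of positive control wells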
# Active calls of the source: *; ? = inconclusive; . = not tested or not shown; ! = a repeat was not active. Shown is part of a subset that was picked to be rich in hits.
SMILES,KDM4C inh,T cruzi growth-1,IDH1 R132H inh,T cruzi growth-2,T cruzi growth-3,3T3 cytotox,NIH3T3 tox 2
C[C@H]1CN([C@@H](C)CO)C(=O)Cc2cc(N(C)C)ccc2O[C@@H]1CN(C)Cc1ccc(C(=O)Nc2ccccc2N)cc1,2,74,.,.,.,.,.
C[C@H](CO)N1C[C@H](C)[C@H](CN(C)S(=O)(=O)c2ccccc2F)Oc2cc(C#Cc3cccc(F)c3)ccc2S1(=O)=O,13,109*,0,103*,43,17,11
Cc1ccccc1NC(=O)CSc1nc(-c2ccc(Cl)cc2)cc(C(F)(F)F)n1,.,.,0,.,.,.,.
Cc1ccc(S(=O)(=O)N(C)C[C@H]2Oc3cc(C4=CCCC4)ccc3S(=O)(=O)N([C@H](C)CO)C[C@H]2C)cc1,2,.,0,.,.,.,.
COCC(=O)N1[C@@H](C#N)[C@@H](c2ccccc2)[C@@H]1CO,-1,28,.,.,.,.,.
C[C@@H]1CN([C@@H](C)CO)S(=O)(=O)c2ccc(C#CCN(C)C)cc2O[C@H]1CN(C)C(=O)c1ccccc1F,1,101*,0,109*,89,11,6
C[C@@H]1CN([C@@H](C)CO)C(=O)c2cc(C3=CCCCC3)cnc2O[C@@H]1CN(C)C(=O)c1cccnc1,5,.,-2,.,.,.,.
CCN(C[C@H]1[C@H](c2ccccc2)[C@@H](CO)N1C(C)=O)C(=O)c1cccc(F)c1,-2,103*,.,-12,-5,-6,-7
C[C@@H]1CN([C@@H](C)CO)C(=O)c2cc(C#CC3CC3)cnc2O[C@@H]1CN(C)C(=O)c1ccncc1,-1,-21,-6,.,.,.,.
C[C@H](NC(=O)C[C@H]1CC[C@H](NC(=O)CN2CCOCC2)[C@@H](CO)O1)c1ccccc1,-1,-5,0,.,.,.,.
CC(C)CC#Cc1ccc([C@@H]2[C@@H](CO)N3CCCCN(C(=O)c4ccc5c(c4)OCO5)C[C@@H]23)cc1,0,91,.,.,.,.,.
COc1cccc(S(=O)(=O)N(C)C[C@@H]2Oc3cc(C#CCC(C)C)ccc3S(=O)(=O)N([C@H](C)CO)C[C@H]2C)c1,4,61,0,.,.,.,.
OC[C@@H]1Nc2ccc(-c3cccc(F)c3)cc2[C@@H]2[C@H]1CCN2Cc1ccc(F)cc1,0,83,.,.,.,.,.
C[C@@H]1CN([C@@H](C)CO)C(=O)c2cc(NC(=O)Nc3ccc(C(F)(F)F)cc3)ccc2O[C@@H]1CN(C)Cc1ccc(-c2ccccc2)cc1,-1,120*,.,102*,98*,56*,103*
Cn1cnc(CCNC(=O)C[C@H]2CC[C@@H]3[C@H](COC[C@@H](O)CN3C(=O)Nc3ccc(C(F)(F)F)cc3)O2)c1,0,114*,.,100*,34,31,22
C[C@@H]1CN([C@H](C)CO)S(=O)(=O)c2ccc(Br)cc2O[C@@H]1CN(C)C(=O)CN(C)C,-1,-73,-4,.,.,.,.
C[C@@H]1CN([C@H](C)CO)C(=O)c2cccc(NC(=O)CCCCCC(=O)Nc3ccccc3N)c2O[C@H]1CN(C)Cc1ccc(-c2ccccc2)cc1,6,?,.,84,-14,-3,-7
Cc1ccc(-c2ccc([C@H]3[C@@H](CO)N4CCCCN(Cc5cncnc5)C[C@H]34)cc2)cc1,2,18,.,.,.,.,.
COCC#Cc1ccc2c(c1)O[C@H](CN(C)C)[C@H](C)CN([C@H](C)CO)S2(=O)=O,-1,-46,1,.,.,.,.
Cc1ccccc1S(=O)(=O)N1CCCCN2[C@H](CO)[C@@H](c3ccc(C#CCN(C)C)cc3)[C@@H]2C1,3,30,.,.,.,.,.
Cc1ccc(NC(=O)CSc2nnc(-c3ccccc3)n2-c2ccccc2)c(Br)c1,.,.,1,.,.,.,.
O=C(NCc1ccc(F)cc1)[C@H]1[C@H](CO)[C@H]2Cn3c(cccc3=O)[C@@H]1N2C(=O)Cc1ccccn1,-1,70,.,.,.,.,.
O=C(c1ccccn1)N1CC[C@@H]2[C@H](CO)Nc3ccc(C#Cc4cccnc4)cc3[C@@H]21,2,?,.,30,24,12,?
C[C@H]1CN([C@@H](C)CO)C(=O)c2cccc(NC(=O)CCCCCC(=O)Nc3ccccc3N)c2O[C@@H]1CN(C)Cc1ccc2c(c1)OCO2,12,127*,.,107*,108*,-1,25*
C[C@H]1CN([C@@H](C)CO)C(=O)c2cc(C#Cc3ccccc3F)cnc2O[C@H]1CN(C)C(=O)Cc1ccccc1,0,48,-1,.,.,.,.
SMILES,KDM4C inh,T cruzi growth-1,IDH1 R132H inh,T cruzi growth-2,T cruzi growth-3,3T3 cytotox,NIH3T3 tox 2
O=C(Nc1cccc(F)c1)N1CCCCN2[C@@H](CO)[C@H](c3ccc(C#CC4CC4)cc3)[C@@H]2C1,0,?,.,93,102*,105*,106*
COCC(=O)Nc1ccc2c(c1)[C@@H]1C[C@H](CC(=O)NCc3ccncc3)O[C@@H](CO)[C@@H]1O2,1,38,0,.,.,.,.
C[C@@H]1CN([C@@H](C)CO)C(=O)Cc2cc(NC(=O)Nc3ccc4c(c3)OCO4)ccc2O[C@H]1CN(C)Cc1ccc(C(F)(F)F)cc1,9,64,0,.,.,.,.
CN1C(=O)c2cc(NC(=O)c3ccc(Cl)cc3)ccc2OC[C@@H]2O[C@H](CC(=O)NCc3cccc(F)c3)CC[C@@H]21,-3,101*,.,92,66,43*,34*
COc1ccc(NC(=O)Nc2ccc3c(c2)C(=O)N([C@H](C)CO)C[C@H](C)[C@H](CN(C)C(=O)Nc2ccc(F)cc2)OCCCC[C@H](C)O3)cc1,-2,73,1,.,.,.,.
COc1ccc(S(=O)(=O)N2CCCCN3[C@H](CO)[C@@H](c4ccc(C#CC(C)C)cc4)[C@@H]3C2)cc1,0,96*,.,101*,75,21,20
COc1ccc(S(=O)(=O)N2CCCCN3[C@H](CO)[C@@H](c4ccc(-c5cccnc5)cc4)[C@@H]3C2)cc1,-2,109*,.,?,41,17,37*
CC(C)C#Cc1ccc2c(c1)O[C@H](CN(C)C(=O)C1CCCCC1)[C@H](C)CN([C@@H](C)CO)S2(=O)=O,5,90,-2,.,.,.,.
COc1ccc(NC(=O)Nc2ccc3c(c2)C(=O)N([C@@H](C)CO)C[C@@H](C)[C@@H](CN(C)S(=O)(=O)c2ccc(C)cc2)O3)cc1,-1,47,0,.,.,.,.
C[C@H](CO)N1C[C@H](C)[C@@H](CN(C)C(=O)Nc2ccc(C(F)(F)F)cc2)Oc2c(NC(=O)c3ccc(-c4nccs4)cc3)cccc2C1=O,16,71,.,.,.,.,.
CC=Cc1ccc2n(c1=O)C[C@@H]1[C@@H](CO)[C@H](C(=O)N(C)C)[C@H]2N1C(=O)c1ccccc1 (mixture of isomers),0,-3,.,.,.,.,.
CCCN(C)C[C@H]1OCCCC[C@@H](C)Oc2ccc(NC(=O)C3CCCCC3)cc2C(=O)N([C@H](C)CO)C[C@@H]1C,-1,80,.,.,.,.,.
C[C@@H]1CN([C@@H](C)CO)C(=O)c2cc(/C=C/c3ccccc3)cnc2O[C@@H]1CN(C)Cc1ccc2c(c1)OCO2,-1,104*,-2,103*,72,18,104*

# Source: PubChem
